Data set [1] in a line: Negative inotropic activity in guinea pig left atrium assessed as decrease in atrial tension at 5 uM relative to control. Type of data set: functional, Cavia porcellus, Cardiac atrium. On the set-up: scale not given: the % may be the effect or the level left.
Data set [2] has as its system Ileum. As to the kind of experiment: Vasorelaxant activity in K+-depolarized guinea pig ileum longitudinal smooth muscle assessed as inhibition of calcium-induced contraction at 100 uM. Type of data set: functional. The following applies: Cavia porcellus.
The subject of data set [3] is Ileum. As to the kind of experiment: Vasorelaxant activity in K+-depolarized guinea pig ileum longitudinal smooth muscle assessed as inhibition of calcium-induced contraction. The format is functional, tissue-based. The following applies: Cavia porcellus.
Data set [4] can be described thus: Negative chronotropic activity in guinea pig spontaneously beating right atrium assessed as decrease in atrial rate at 100 uM relative to control. Set-up: scale not given: the % may be the effect or the level left. The format is functional, tissue-based, Cavia porcellus, Cardiac atrium.
In data set [5] the test system is Aorta. The data set is described as follows: Vasorelaxant activity in K+-depolarized guinea pig aorta assessed as inhibition of calcium-induced contraction at 100 uM. The format is functional. The following applies: Cavia porcellus.
A short description of data set [6]: Negative inotropic activity in guinea pig left atrium assessed as decrease in atrial tension relative to control. Type of data set: functional, tissue-based. The following applies: Cavia porcellus, Cardiac atrium.
Data set [7] can be described thus: Negative inotropic activity in guinea pig left atrium assessed as decrease in atrial tension at 50 uM relative to control. The format is functional, tissue-based, Cavia porcellus, Cardiac atrium. On the set-up: scale not given: the % may be the effect or the level left.
Data set [8] in a line: Negative chronotropic activity in guinea pig spontaneously beating right atrium assessed as decrease in atrial rate at 100 uM relative to control. On the set-up: scale not given: the % may be the effect or the level left.
Data set [9] relates to Ileum. As to the kind of experiment: Vasorelaxant activity in K+-depolarized guinea pig ileum longitudinal smooth muscle assessed as inhibition of calcium-induced contraction at 50 uM. Type of data set: functional. The note with it: Cavia porcellus.
In data set [10] the test system is Ileum. The data set is described as follows: Vasorelaxant activity in K+-depolarized guinea pig ileum longitudinal smooth muscle assessed as inhibition of calcium-induced contraction at 10 uM. Type of data set: functional. The note with it: Cavia porcellus.
Data set [11] in a line: Negative inotropic activity in guinea pig left atrium assessed as decrease in atrial tension at 100 uM relative to control. The format is functional, tissue-based, Cavia porcellus, Cardiac atrium. Set-up: scale not given: the % may be the effect or the level left.
Data set [12] deals with Aorta. As to the kind of experiment: Vasorelaxant activity in K+-depolarized guinea pig aorta assessed as inhibition of calcium-induced contraction at 50 uM. Type of data set: functional. The following applies: Cavia porcellus.
Data set [13] in a line: Negative inotropic activity in guinea pig left atrium assessed as decrease in atrial tension at 1 uM relative to control. On the set-up: scale not given: the % may be the effect or the level left. The format is functional, Cavia porcellus, Cardiac atrium.
A short description of data set [14]: Negative chronotropic activity in guinea pig spontaneously beating right atrium assessed as decrease in atrial rate at 10 uM relative to control. Type of data set: functional, Cavia porcellus, Cardiac atrium. Set-up: scale not given: the % may be the effect or the level left.
Data set [15] in a line: Negative inotropic activity in guinea pig left atrium assessed as decrease in atrial tension at 10 uM relative to control. On the set-up: scale not given: the % may be the effect or the level left. Type of data set: functional, Cavia porcellus, Cardiac atrium.
A further data set has as its target L-type calcium channel (Rattus norvegicus, UniProt P22002+P27732+Q02485). The data set is described as follows: Displacement of [3H]diltiazem from L-type calcium channel in Sprague-Dawley rat cardiac myocytes at 10 uM. The format is cell-based. The note with it: probe [3H]diltiazem, read-out: Activity. On the technique in general: Displacement assays read how much labelled ligand stays bound in the presence of the test substance.

The target in data set [16] is Voltage-gated L-type calcium channel (Rattus norvegicus, UniProt P22002+Q02485+P27732). As to the kind of experiment: Displacement of [3H]diltiazem from L-type calcium channel in Sprague-Dawley rat cardiac myocytes. Type of data set: cell-based. In outline: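 Rat cardiomyocyte preparation. [3H]diltiazem at 5 nM is incubated with test compound at increasing concentrations from 0.1 nM to 100 µM. The readout is the inhibition of [3H]diltiazem binding to the benzothiazepine site.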

Data set [17] is described as follows: Dissociation constant, pKa of the compound. Type of data set: physicochemical. An outline of the steps: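 pKa values are calculated in silico, not measured experimentally.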
The subject of data set [18] is Ileum. The data set is described as follows: Vasorelaxant activity in K+-depolarized guinea pig ileum longitudinal smooth muscle assessed as inhibition of calcium-induced contraction at 1 uM. The following applies: Cavia porcellus. Type of data set: functional.
A short description of data set [19]: Negative chronotropic activity in guinea pig spontaneously beating right atrium assessed as decrease in atrial rate at 5 uM relative to control. The format is functional, Cavia porcellus, Cardiac atrium. Set-up: scale not given: the % may be the effect or the level left.

The source of these data is ChEMBL document CHEMBL1140072, “Discovery of novel and cardioselective diltiazem-like calcium channel blockers via virtual screening” (J Med Chem, 2008).

On to `CN(C)CCNc1cc(-c2cccnc2)nc2ccccc12`, for which the Activity is 76% in [1] and 4% in data set [4]. Also, the figures for the inhibition at 100 µM in the data set on Ileum [2] and in the data set on Aorta [5] were 72% and 5%, respectively. Moreover, the IC50 in the data set on Ileum [3] was determined as 20.3 µM. In addition, in data set [6], the EC50 turned out to be 300 nM.

As to `O=S(=O)(c1ccc(Cl)cc1)N(C1CCNCC1)C1CC1`, the Activity in data set [7] stood at 76%; in [8] it was 64%. Besides, the IC50 with Ileum [3] is 14.1 µM. Also, in the data set on Ileum [9], the inhibition at 50 µM came to 89%. The inhibition at 100 µM in the data set on Aorta [5] turned out to be 19%. Further, the EC50 in data set [6] came to 310 nM.

Take `O=S(=O)(c1cccc2c(Cl)cccc12)N1CCCNCC1`: the inhibition at 10 µM in the data set on Ileum [10] was found to be 40%. For the same molecule, the values for the Activity in data set [11] and in data set [8] were 98% and 46%, respectively. For the same molecule, in the data set on Aorta [12], the inhibition at 50 µM turned out to be 43%. Further, the EC50 in data set [6] came out at 430 nM.

For the molecule `CCO[C@]1(c2ccc(Br)cc2)SC=C(C)n2c1noc2=O`, the inhibition at 100 µM with Ileum [2] was determined as 3%; in the data set on Aorta [5], 11%. The Activity worked out at 58% in data set [13] and 16% in data set [14]. The EC50 in data set [6] is 70 nM.

With `CCc1c(C)cc(C)cc1OC[C@@H](O)CNC(C)C`, the Activity was 76% in data set [7] and 40% in data set [4]. The inhibition at 100 µM in the data set on Aorta [5] is 30%. In addition, the EC50 in [6] was found to be 3590 nM.

As for `CCOc1ccc(NC(=O)CCN(CC)CC)cc1`, the Activity amounted to 79% in data set [11] and 30% in data set [4]. Further, the inhibition at 100 µM in the data set with Aorta [5] is 11%. Moreover, in data set [6], the EC50 was determined as 1050 nM.

With `CC(C)(CNC(=S)Nc1ccccc1)N1CCOCC1`, the Activity came out at 94% in [11] and 10% in data set [4]. Moreover, the inhibition at 100 µM is 76% with Ileum [2] and 20% in the data set with Aorta [5]. Further, the IC50 in the data set with Ileum [3] was 16.5 µM. Further, the EC50 in [6] was 730 nM.

With `COc1ccccc1NC(=O)OCC1CCCCN1C` (configuration not stated), the Activity in [11] was determined as 87%; in [4], 17%. Moreover, the inhibition at 100 µM with Ileum [2] is 73%; in the data set with Aorta [5] it was 10%. In addition, the IC50 with Ileum [3] was 18.4 µM. In addition, the EC50 in [6] turned out to be 970 nM.

As for `COc1ccc(Cl)cc1NC(=O)N1CCN(C)CC1`, the Activity in [7] came to 67%; in data set [4], 10%. Moreover, the inhibition at 100 µM in the data set on Ileum [2] was 44%; in the data set with Aorta [5] it was 7%. In addition, the EC50 in data set [6] is 340 nM.

With `O=C(COc1ccccc1Cl)N1CCNCC1`, the Activity in [7] is 60%; in [4], 3%. In addition, in the data set on Aorta [5], the inhibition at 100 µM was found to be 1%. For the same molecule, in data set [6], the EC50 was 520 nM.

As to `CCN(CC)CCOc1ccc2ccc(=O)oc2c1`, the inhibition at 100 µM in the data set with Ileum [2] is 22%; with Aorta [5], 14%. The Activity in [4] came to 28%; in data set [15] it was 67%. Also, in [6], the EC50 came out at 250 nM.

Regarding `CN1CCN(S(=O)(=O)c2cccc3cccnc23)CC1`, the inhibition at 10 µM on L-type calcium channel came out at 60%. The inhibition at 100 µM in the data set on Ileum [2] was determined as 28%; in the data set on Aorta [5], 18%. The Activity is 19% in [8] and 84% in data set [15]. In data set [6], the EC50 amounted to 450 nM.

With `CN(C)CCNC(=O)c1cc2ccccc2cc1O`, the Ki in data set [16] came to 0.45 µM. Further, the Activity is reported as 90% in data set [11] and 35% in data set [4]. The inhibition at 100 µM with Ileum [2] was 61%; in the data set with Aorta [5], 13%. Also, the IC50 in the data set with Ileum [3] worked out at 20.2 µM. For the same molecule, the EC50 in [6] is 350 nM.

The molecule `Cc1ccccc1CC(=O)c1ccc(O)c(CN(C)C)c1O` came in with a pKa in data set [17] of 10.7. Further, the Activity was 78% in data set [1] and 48% in [8]. Further, the inhibition at 100 µM with Aorta [5] came to 4%. Also, the EC50 in [6] is 840 nM.

Consider `CN(Cc1ccccc1)Cc1ccnc(Br)c1O`, for which the Activity is reported as 70% in [11] and 6% in data set [4]. Further, in the data set on Ileum [3], the 50% inhibitory concentration (IC50) came out at 3.28 µM. Moreover, in the data set with Ileum [9], the inhibition at 50 µM was found to be 57%. Also, in the data set on Aorta [5], the inhibition at 100 µM was determined as 2%. Further, the 50% effective concentration (EC50) in data set [6] amounted to 1110 nM.

On to `COc1cc2c(cc1OC)[C@H]1CC(=O)[C@H]3CCC[C@H]3N1CC2`, for which the Activity in data set [11] came to 64%; in data set [4], 4%. In addition, the inhibition at 100 µM in the data set with Aorta [5] turned out to be 3%. Also, in data set [6], the EC50 was found to be 2170 nM.

For `Cc1cc(C(C)(C)C)cc(C)c1NC(=O)CN1CCOCC1`, the Activity in [4] is given as 29%; in data set [15], 87%. The inhibition at 100 µM in the data set with Aorta [5] turned out to be 26%. Also, the EC50 in data set [6] turned out to be 840 nM.

Regarding `CN(C)CCOC(c1ccc(Cl)cc1)c1ccccn1` (configuration not stated) [CARBINOXAMINE], the Ki in data set [16] was 1.08 µM. Moreover, in [11], the Activity was found to be 76%. Moreover, in the data set with Ileum [3], the IC50 came out at 9.34 µM. Also, in the data set with Ileum [9], the inhibition at 50 µM was determined as 62%. In addition, in data set [4], the Activity came to 48%. The inhibition at 100 µM in the data set on Aorta [5] stood at 28%. Moreover, in data set [6], the EC30 turned out to be 0.48 µM and the EC50 came out at 250 nM.

Turning to `CC(C)NC[C@@H](O)COc1cccc2ccccc12` [DEXPROPRANOLOL], the Activity in data set [7] is given as 92%; in data set [8], 26%. Further, the inhibition at 100 µM in the data set on Ileum [2] worked out at 74%; with Aorta [5], 36%.

Consider `COc1ccc([C@@H]2Sc3ccccc3N(CCN(C)C)C(=O)[C@@H]2OC(C)=O)cc1` [DILTIAZEM], for which the inhibition at 1 µM with Ileum [18] turned out to be 98%. Further, the IC50 in the data set on Ileum [3] stood at 0.11 µM; in data set [6] it was 2600 nM. Also, in the data set with Aorta [5], the inhibition at 100 µM was 88%. Moreover, the figures for the Activity in data set [19] and in data set [15] were 94% and 78%, respectively. The concentration for an effect of 30% (EC30) in data set [6] was determined as 0.07 µM. Besides, the half-maximal effective concentration (EC50) in data set [6] stood at 790 nM.

Take `COc1ccc(CN(CCN(C)C)c2ccccn2)cc1` [PYRILAMINE]: the Activity stood at 81% in [11] and 47% in data set [4]. Besides, the inhibition at 100 µM with Aorta [5] was 23%. Besides, the EC50 in [6] is 6260 nM.

What is called IC50 is the concentration that gives 50% inhibition. For orientation: EC50 means the concentration giving half of the maximal effect. A word on the Ki: it is a measure of affinity in units of concentration, obtained from inhibition or displacement. As a reminder, the pKa is the pH at which an ionisable group is half protonated. A word on the EC30: it is the point of the concentration-response curve where the effect stands at 30%.
